From ChEMBL document CHEMBL1144885 (J Med Chem, 2003)
pEC50, pKi: −log10 of the molar value.

Tests used:
Histamine H3 receptor [1] = target: T1, Histamine H3 receptor (Homo sapiens, UniProt Q9Y5N1); assay: Inhibitory activity determined by the inhibition of cAMP- stimulated beta-galactosidase transcription in SK-N-MC cells expressing the human Histamine H3 receptor; assay type: cell-based
Histamine H4 receptor [2] = target: T2, Histamine H4 receptor (Homo sapiens, UniProt Q9H3N8); assay: Inhibitory activity determined by the inhibition of cAMP- stimulated beta-galactosidase transcription in SK-N-MC cells expressing the human Histamine H4 receptor; assay type: cell-based
T2 sequence (Q9H3N8 whole entry): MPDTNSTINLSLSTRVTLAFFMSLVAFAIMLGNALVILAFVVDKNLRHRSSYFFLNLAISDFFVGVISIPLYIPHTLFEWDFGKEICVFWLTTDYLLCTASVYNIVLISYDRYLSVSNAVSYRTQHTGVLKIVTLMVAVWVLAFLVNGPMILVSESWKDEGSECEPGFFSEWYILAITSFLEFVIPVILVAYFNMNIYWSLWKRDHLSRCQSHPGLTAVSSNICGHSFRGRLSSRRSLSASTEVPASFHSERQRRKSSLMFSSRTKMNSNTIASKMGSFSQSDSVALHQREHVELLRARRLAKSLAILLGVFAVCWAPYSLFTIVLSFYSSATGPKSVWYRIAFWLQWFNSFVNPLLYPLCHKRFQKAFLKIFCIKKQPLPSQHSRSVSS
Procedure, shortened: (§1)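 SK-N-MC cells stably carrying human H4 receptor and a CRE-driven β-galactosidase reporter gene, grown overnight, then exposed 6 h at 37 °C to 1 μM forskolin plus ligand. Mean ± SEM, at least three independent experiments.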

Histamine H3 receptor [3] = target: T1, Histamine H3 receptor; assay: Inhibitory activity measured by [3H]- N alpha- methyl-histamine binding to membranes of SK-N-MC cells expressing the human Histamine H3 receptor; assay type: cell membranes
Histamine H4 receptor [4] = target: T2, Histamine H4 receptor; assay: Intrinsic activity for Histamine H4 receptor
Procedure, shortened: as §1, with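 “ligand. Medium removed; cells held overnight at 4 °C in pH 8 phosphate buffer containing Triton and 4 mM ONPG; absorbance read at 405 nm.” for “ligand.”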

Histamine H4 receptor [5] = target: T2, Histamine H4 receptor; assay: Inhibitory activity measured by [3H]histamine binding to membranes of SK-N-MC cells expressing the human Histamine H4 receptor

T1 sequence (Q9Y5N1 whole entry): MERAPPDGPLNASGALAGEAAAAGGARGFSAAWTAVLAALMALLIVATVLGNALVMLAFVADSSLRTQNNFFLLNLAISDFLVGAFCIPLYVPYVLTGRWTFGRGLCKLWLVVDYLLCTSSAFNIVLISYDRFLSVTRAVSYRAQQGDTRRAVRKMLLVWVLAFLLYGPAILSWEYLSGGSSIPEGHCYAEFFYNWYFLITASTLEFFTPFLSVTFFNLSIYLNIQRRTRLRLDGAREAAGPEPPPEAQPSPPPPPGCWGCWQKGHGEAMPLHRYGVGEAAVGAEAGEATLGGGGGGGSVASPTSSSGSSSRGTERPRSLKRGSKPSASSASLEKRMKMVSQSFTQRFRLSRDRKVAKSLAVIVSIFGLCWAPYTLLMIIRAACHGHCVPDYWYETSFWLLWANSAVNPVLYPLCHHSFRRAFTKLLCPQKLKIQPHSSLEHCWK

| SMILES | pEC50 (Histamine H3 receptor [1]) | pEC50 (Histamine H4 receptor [2]) | pKi (Histamine H3 receptor [3]) | Intrinsic activity (Histamine H4 receptor [4]) | pKi (Histamine H4 receptor [5]) |
| --- | --- | --- | --- | --- | --- |
| c1nc(CC2CCNCC2)c[nH]1 [IMMEPIP] | 9.88 | 7.25 | 9.32 | 0.73 |  |
| C=C(c1c[nH]cn1)C1CCNCC1 | 8.63 | < 5.00 | 8.40 |  | 5.55 |
| c1nc(C2CCNCC2)c[nH]1 | 5.74 | < 5.00 | 6.06 |  | 5.66 |
| NCCCCCCc1cnc[nH]1 | 7.48 | < 5.00 | 8.00 |  | 6.12 |
| NCCCCc1c[nH]cn1 [IMBUTAMINE] | 8.13 | 7.05 | 8.39 | 0.96 |  |
| c1nc(CC2CCCCN2)c[nH]1 (centres undefined) | 6.10 | < 5.00 |  |  | 5.05 |
| c1nc(CCCC2CCCNC2)c[nH]1 (centres undefined) |  | < 5.00 |  |  | 6.41 |
| c1nc(CC2CCCNC2)c[nH]1 (centres undefined) | 7.31 | 5.40 | 7.17 | 0.64 | 6.21 |
| c1nc(CC2CCNC2)c[nH]1 (centres undefined) | 8.88 | 6.13 | 8.44 | 0.83 | 7.29 |
| c1nc(CCCC2CCCCN2)c[nH]1 (centres undefined) | 6.49 | < 5.00 | 7.03 |  | 6.24 |
| c1nc(CCC2CCNCC2)c[nH]1 | 7.88 | < 5.00 | 7.70 |  | 6.43 |
| c1ncc(CCCC2CCNCC2)[nH]1 | 8.08 | < 5.00 | 8.35 |  | 6.21 |
| NCC1CC1c1c[nH]cn1 (centres undefined) | 7.71 | 5.96 | 7.45 | 0.56 | 6.95 |
| C1=C(c2c[nH]cn2)CCNC1 | 5.82 | < 5.00 | 5.37 |  | 3.58 |
| NCCCc1c[nH]cn1 [HOMOHISTAMINE] | 7.37 | 6.67 | 7.31 | 0.82 |  |
| O=C(c1c[nH]cn1)C1CCNCC1 | 5.56 | < 5.00 |  |  | 3.32 |
| C(=C1CCNCC1)c1c[nH]cn1 | 8.50 | < 5.00 | 8.23 |  | 5.76 |
| c1nc(CCC2CCCCN2)c[nH]1 (centres undefined) | < 5.00 | < 5.00 |  |  | 5.35 |
| c1nc(C[C@H]2CCNC2)c[nH]1 | 8.68 | 6.38 | 8.28 | 0.85 | 7.43 |
| C[C@@H](N)Cc1c[nH]cn1 |  | 5.95 |  | 1.04 |  |
| NCCCCCc1c[nH]cn1 [IMPENTAMINE] | 8.63 | < 5.00 |  |  | 6.43 |
| c1nc(C[C@@H]2CCNC2)c[nH]1 | 9.41 | 5.99 | 8.85 | 0.8 | 6.85 |
| N[C@H]1C[C@@H]1c1c[nH]cn1 [VUF-5297] | 8.23 | 5.15 | 8.03 | 0.61 | 5.96 |
| N[C@@H]1C[C@H]1c1cnc[nH]1 [VUF-5296] | 7.24 | < 5.00 | 7.17 |  | 5.42 |
| c1nc(CCC2CCCNC2)c[nH]1 (centres undefined) | 6.29 | 5.69 | 6.74 | 0.48 | 6.49 |
